Converted amounts (≈) assume the structure as drawn.
tested on: Bacillus subtilis; assay: Antibacterial activity against Bacillus subtilis by NCCLS broth microdilution method; assay type: functional; settings: Bacillus subtilis; read-out: MIC90

SMILES	MIC90
CC12CCCC(/C1=N\O)C(c1ccccc1)NC2c1ccccc1 (stereo unspecified)	> 128 µg/mL
CC1CC2C(=NO)C(C1)C(c1cccc(Cl)c1)NC2c1cccc(Cl)c1 (stereo unspecified)	32 µg/mL (≈ 82.2 µM)
CON=C1C2CC(C)CC1C(c1cccc(F)c1)NC2c1cccc(F)c1 (stereo in doubt; 56a)	16 µg/mL (≈ 43.2 µM)
CO/N=C1\C2CCCC1(C)C(c1ccc(C)cc1)NC2c1ccc(C)cc1 (stereo unspecified)	32 µg/mL (≈ 88.3 µM)
CC12CCCC(/C1=N\O)C(c1ccc(Cl)cc1)NC2c1ccc(Cl)cc1 (stereo unspecified)	> 128 µg/mL
CO/N=C1\C2CCCC1(C)C(c1cccc(OC)c1)NC2c1cccc(OC)c1 (stereo unspecified)	64 µg/mL (≈ 162 µM)
Cc1ccccc1C1NC(c2ccccc2C)C2(C)CCCC1/C2=N\O (stereo unspecified)	64 µg/mL (≈ 184 µM)
CON=C1C2CC(C)CC1C(c1ccc(Cl)cc1)NC2c1ccc(Cl)cc1 (stereo unspecified)	16 µg/mL (≈ 39.7 µM)
CC12CCCC(/C1=N\O)C(c1ccccc1F)NC2c1ccccc1F (stereo unspecified)	32 µg/mL (≈ 89.8 µM)
CC12CCCC(/C1=N\O)C(c1ccc(Br)cc1)NC2c1ccc(Br)cc1 (stereo unspecified)	> 128 µg/mL
COc1cccc(C2NC(c3cccc(OC)c3)C3(C)CCCC2/C3=N\O)c1 (stereo unspecified)	128 µg/mL (≈ 336 µM)
CC12CCCC(/C1=N\O)C(c1cccc(Cl)c1)NC2c1cccc(Cl)c1 (stereo unspecified)	> 128 µg/mL

tested on: Staphylococcus aureus; assay: Antibacterial activity against Staphylococcus aureus by NCCLS broth microdilution method; assay type: functional; settings: Staphylococcus aureus; read-out: MIC90

SMILES	MIC90
CC12CCCC(/C1=N\O)C(c1ccccc1)NC2c1ccccc1 (stereo unspecified)	128 µg/mL (≈ 399 µM)
CC1CC2C(=NO)C(C1)C(c1cccc(Cl)c1)NC2c1cccc(Cl)c1 (stereo unspecified)	64 µg/mL (≈ 164 µM)
CON=C1C2CC(C)CC1C(c1cccc(F)c1)NC2c1cccc(F)c1 (stereo in doubt; 56a)	16 µg/mL (≈ 43.2 µM)
CO/N=C1\C2CCCC1(C)C(c1ccc(C)cc1)NC2c1ccc(C)cc1 (stereo unspecified)	64 µg/mL (≈ 177 µM)
CC12CCCC(/C1=N\O)C(c1ccc(Cl)cc1)NC2c1ccc(Cl)cc1 (stereo unspecified)	64 µg/mL (≈ 164 µM)
CO/N=C1\C2CCCC1(C)C(c1cccc(OC)c1)NC2c1cccc(OC)c1 (stereo unspecified)	32 µg/mL (≈ 81.1 µM)
Cc1ccccc1C1NC(c2ccccc2C)C2(C)CCCC1/C2=N\O (stereo unspecified)	128 µg/mL (≈ 367 µM)
CON=C1C2CC(C)CC1C(c1ccc(Cl)cc1)NC2c1ccc(Cl)cc1 (stereo unspecified)	16 µg/mL (≈ 39.7 µM)
CC12CCCC(/C1=N\O)C(c1ccccc1F)NC2c1ccccc1F (stereo unspecified)	8 µg/mL (≈ 22.4 µM)
CC12CCCC(/C1=N\O)C(c1ccc(Br)cc1)NC2c1ccc(Br)cc1 (stereo unspecified)	64 µg/mL (≈ 134 µM)
COc1cccc(C2NC(c3cccc(OC)c3)C3(C)CCCC2/C3=N\O)c1 (stereo unspecified)	128 µg/mL (≈ 336 µM)
CC12CCCC(/C1=N\O)C(c1cccc(Cl)c1)NC2c1cccc(Cl)c1 (stereo unspecified)	64 µg/mL (≈ 164 µM)

tested on: Klebsiella pneumoniae; assay: Antibacterial activity against Klebsiella pneumoniae by NCCLS broth microdilution method; assay type: functional; settings: Klebsiella pneumoniae; read-out: MIC90

SMILES	MIC90
CC12CCCC(/C1=N\O)C(c1ccccc1)NC2c1ccccc1 (stereo unspecified)	> 128 µg/mL
CC1CC2C(=NO)C(C1)C(c1cccc(Cl)c1)NC2c1cccc(Cl)c1 (stereo unspecified)	32 µg/mL (≈ 82.2 µM)
CON=C1C2CC(C)CC1C(c1cccc(F)c1)NC2c1cccc(F)c1 (stereo in doubt; 56a)	64 µg/mL (≈ 173 µM)
CO/N=C1\C2CCCC1(C)C(c1ccc(C)cc1)NC2c1ccc(C)cc1 (stereo unspecified)	64 µg/mL (≈ 177 µM)
CC12CCCC(/C1=N\O)C(c1ccc(Cl)cc1)NC2c1ccc(Cl)cc1 (stereo unspecified)	16 µg/mL (≈ 41.1 µM)
CO/N=C1\C2CCCC1(C)C(c1cccc(OC)c1)NC2c1cccc(OC)c1 (stereo unspecified)	128 µg/mL (≈ 324 µM)
Cc1ccccc1C1NC(c2ccccc2C)C2(C)CCCC1/C2=N\O (stereo unspecified)	128 µg/mL (≈ 367 µM)
CON=C1C2CC(C)CC1C(c1ccc(Cl)cc1)NC2c1ccc(Cl)cc1 (stereo unspecified)	8 µg/mL (≈ 19.8 µM)
CC12CCCC(/C1=N\O)C(c1ccccc1F)NC2c1ccccc1F (stereo unspecified)	16 µg/mL (≈ 44.9 µM)
CC12CCCC(/C1=N\O)C(c1ccc(Br)cc1)NC2c1ccc(Br)cc1 (stereo unspecified)	> 128 µg/mL
COc1cccc(C2NC(c3cccc(OC)c3)C3(C)CCCC2/C3=N\O)c1 (stereo unspecified)	> 128 µg/mL
CC12CCCC(/C1=N\O)C(c1cccc(Cl)c1)NC2c1cccc(Cl)c1 (stereo unspecified)	64 µg/mL (≈ 164 µM)

tested on: Pseudomonas aeruginosa; assay: Antibacterial activity against Pseudomonas aeruginosa by NCCLS broth microdilution method; assay type: functional; settings: Pseudomonas aeruginosa; read-out: MIC90

SMILES	MIC90
CC12CCCC(/C1=N\O)C(c1ccccc1)NC2c1ccccc1 (stereo unspecified)	> 128 µg/mL
CC1CC2C(=NO)C(C1)C(c1cccc(Cl)c1)NC2c1cccc(Cl)c1 (stereo unspecified)	64 µg/mL (≈ 164 µM)
CON=C1C2CC(C)CC1C(c1cccc(F)c1)NC2c1cccc(F)c1 (stereo in doubt; 56a)	64 µg/mL (≈ 173 µM)
CO/N=C1\C2CCCC1(C)C(c1ccc(C)cc1)NC2c1ccc(C)cc1 (stereo unspecified)	128 µg/mL (≈ 353 µM)
CC12CCCC(/C1=N\O)C(c1ccc(Cl)cc1)NC2c1ccc(Cl)cc1 (stereo unspecified)	> 128 µg/mL
CO/N=C1\C2CCCC1(C)C(c1cccc(OC)c1)NC2c1cccc(OC)c1 (stereo unspecified)	> 128 µg/mL
Cc1ccccc1C1NC(c2ccccc2C)C2(C)CCCC1/C2=N\O (stereo unspecified)	> 128 µg/mL
CON=C1C2CC(C)CC1C(c1ccc(Cl)cc1)NC2c1ccc(Cl)cc1 (stereo unspecified)	32 µg/mL (≈ 79.3 µM)
CC12CCCC(/C1=N\O)C(c1ccccc1F)NC2c1ccccc1F (stereo unspecified)	32 µg/mL (≈ 89.8 µM)
CC12CCCC(/C1=N\O)C(c1ccc(Br)cc1)NC2c1ccc(Br)cc1 (stereo unspecified)	> 128 µg/mL
COc1cccc(C2NC(c3cccc(OC)c3)C3(C)CCCC2/C3=N\O)c1 (stereo unspecified)	> 128 µg/mL
CC12CCCC(/C1=N\O)C(c1cccc(Cl)c1)NC2c1cccc(Cl)c1 (stereo unspecified)	> 128 µg/mL

tested on: Candida albicans; assay: Antifungal activity against Candida albicans by NCCLS broth microdilution method; assay type: functional; settings: not given
Procedure, shortened: (§1)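 MIC90 was taken as the lowest concentration that inhibited 90% of pathogen growth after incubation, reported in μg/mL. Broth dilution followed the NCCLS reference standards: M27-A for yeasts and the proposed standard for conidium-forming filamentous fungi. Fluconazole was the reference drug.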

SMILES	MIC90
CON=C1C2CC(C)CC1C(c1cccc(F)c1)NC2c1cccc(F)c1 (stereo in doubt; 56a)	32 µg/mL (≈ 86.4 µM)

same assay, conditions: Candida albicans; read-out: MIC90

SMILES	MIC90
CC12CCCC(/C1=N\O)C(c1ccccc1)NC2c1ccccc1 (stereo unspecified)	> 128 µg/mL
CC1CC2C(=NO)C(C1)C(c1cccc(Cl)c1)NC2c1cccc(Cl)c1 (stereo unspecified)	64 µg/mL (≈ 164 µM)
CO/N=C1\C2CCCC1(C)C(c1ccc(C)cc1)NC2c1ccc(C)cc1 (stereo unspecified)	128 µg/mL (≈ 353 µM)
CC12CCCC(/C1=N\O)C(c1ccc(Cl)cc1)NC2c1ccc(Cl)cc1 (stereo unspecified)	32 µg/mL (≈ 82.2 µM)
CO/N=C1\C2CCCC1(C)C(c1cccc(OC)c1)NC2c1cccc(OC)c1 (stereo unspecified)	> 128 µg/mL
Cc1ccccc1C1NC(c2ccccc2C)C2(C)CCCC1/C2=N\O (stereo unspecified)	128 µg/mL (≈ 367 µM)
CON=C1C2CC(C)CC1C(c1ccc(Cl)cc1)NC2c1ccc(Cl)cc1 (stereo unspecified)	32 µg/mL (≈ 79.3 µM)
CC12CCCC(/C1=N\O)C(c1ccccc1F)NC2c1ccccc1F (stereo unspecified)	8 µg/mL (≈ 22.4 µM)
CC12CCCC(/C1=N\O)C(c1ccc(Br)cc1)NC2c1ccc(Br)cc1 (stereo unspecified)	> 128 µg/mL
COc1cccc(C2NC(c3cccc(OC)c3)C3(C)CCCC2/C3=N\O)c1 (stereo unspecified)	> 128 µg/mL
CC12CCCC(/C1=N\O)C(c1cccc(Cl)c1)NC2c1cccc(Cl)c1 (stereo unspecified)	64 µg/mL (≈ 164 µM)

tested on: Candida parapsilosis; assay: Antifungal activity against Candida parapsilosis by NCCLS broth microdilution method; assay type: functional; settings: Lodderomyces parapsilosis; read-out: MIC90; procedure, shortened: as §1

SMILES	MIC90
CC12CCCC(/C1=N\O)C(c1ccccc1)NC2c1ccccc1 (stereo unspecified)	> 128 µg/mL
CC1CC2C(=NO)C(C1)C(c1cccc(Cl)c1)NC2c1cccc(Cl)c1 (stereo unspecified)	128 µg/mL (≈ 329 µM)
CON=C1C2CC(C)CC1C(c1cccc(F)c1)NC2c1cccc(F)c1 (stereo in doubt; 56a)	32 µg/mL (≈ 86.4 µM)
CO/N=C1\C2CCCC1(C)C(c1ccc(C)cc1)NC2c1ccc(C)cc1 (stereo unspecified)	> 128 µg/mL
CC12CCCC(/C1=N\O)C(c1ccc(Cl)cc1)NC2c1ccc(Cl)cc1 (stereo unspecified)	64 µg/mL (≈ 164 µM)
CO/N=C1\C2CCCC1(C)C(c1cccc(OC)c1)NC2c1cccc(OC)c1 (stereo unspecified)	64 µg/mL (≈ 162 µM)
Cc1ccccc1C1NC(c2ccccc2C)C2(C)CCCC1/C2=N\O (stereo unspecified)	> 128 µg/mL
CON=C1C2CC(C)CC1C(c1ccc(Cl)cc1)NC2c1ccc(Cl)cc1 (stereo unspecified)	16 µg/mL (≈ 39.7 µM)
CC12CCCC(/C1=N\O)C(c1ccccc1F)NC2c1ccccc1F (stereo unspecified)	8 µg/mL (≈ 22.4 µM)
CC12CCCC(/C1=N\O)C(c1ccc(Br)cc1)NC2c1ccc(Br)cc1 (stereo unspecified)	> 128 µg/mL
COc1cccc(C2NC(c3cccc(OC)c3)C3(C)CCCC2/C3=N\O)c1 (stereo unspecified)	> 128 µg/mL
CC12CCCC(/C1=N\O)C(c1cccc(Cl)c1)NC2c1cccc(Cl)c1 (stereo unspecified)	64 µg/mL (≈ 164 µM)

tested on: Aspergillus niger; assay: Antifungal activity against Aspergillus niger by NCCLS broth microdilution method; assay type: functional; settings: not given; procedure, shortened: as §1

SMILES	MIC90
CON=C1C2CC(C)CC1C(c1cccc(F)c1)NC2c1cccc(F)c1 (stereo in doubt; 56a)	64 µg/mL (≈ 173 µM)

same assay, conditions: Aspergillus niger; read-out: MIC90

SMILES	MIC90
CC12CCCC(/C1=N\O)C(c1ccccc1)NC2c1ccccc1 (stereo unspecified)	> 128 µg/mL
CC1CC2C(=NO)C(C1)C(c1cccc(Cl)c1)NC2c1cccc(Cl)c1 (stereo unspecified)	64 µg/mL (≈ 164 µM)
CO/N=C1\C2CCCC1(C)C(c1ccc(C)cc1)NC2c1ccc(C)cc1 (stereo unspecified)	32 µg/mL (≈ 88.3 µM)
CC12CCCC(/C1=N\O)C(c1ccc(Cl)cc1)NC2c1ccc(Cl)cc1 (stereo unspecified)	64 µg/mL (≈ 164 µM)
CO/N=C1\C2CCCC1(C)C(c1cccc(OC)c1)NC2c1cccc(OC)c1 (stereo unspecified)	> 128 µg/mL
Cc1ccccc1C1NC(c2ccccc2C)C2(C)CCCC1/C2=N\O (stereo unspecified)	64 µg/mL (≈ 184 µM)
CON=C1C2CC(C)CC1C(c1ccc(Cl)cc1)NC2c1ccc(Cl)cc1 (stereo unspecified)	64 µg/mL (≈ 159 µM)
CC12CCCC(/C1=N\O)C(c1ccccc1F)NC2c1ccccc1F (stereo unspecified)	64 µg/mL (≈ 180 µM)
CC12CCCC(/C1=N\O)C(c1ccc(Br)cc1)NC2c1ccc(Br)cc1 (stereo unspecified)	128 µg/mL (≈ 268 µM)
COc1cccc(C2NC(c3cccc(OC)c3)C3(C)CCCC2/C3=N\O)c1 (stereo unspecified)	> 128 µg/mL
CC12CCCC(/C1=N\O)C(c1cccc(Cl)c1)NC2c1cccc(Cl)c1 (stereo unspecified)	> 128 µg/mL

tested on: Cryptococcus neoformans; assay: Antifungal activity against Cryptococcus neoformans by NCCLS broth microdilution method; assay type: functional; settings: Cryptococcus neoformans; read-out: MIC90; procedure, shortened: as §1

SMILES	MIC90
CC12CCCC(/C1=N\O)C(c1ccccc1)NC2c1ccccc1 (stereo unspecified)	> 128 µg/mL
CC1CC2C(=NO)C(C1)C(c1cccc(Cl)c1)NC2c1cccc(Cl)c1 (stereo unspecified)	> 128 µg/mL
CON=C1C2CC(C)CC1C(c1cccc(F)c1)NC2c1cccc(F)c1 (stereo in doubt; 56a)	64 µg/mL (≈ 173 µM)
CO/N=C1\C2CCCC1(C)C(c1ccc(C)cc1)NC2c1ccc(C)cc1 (stereo unspecified)	64 µg/mL (≈ 177 µM)
CC12CCCC(/C1=N\O)C(c1ccc(Cl)cc1)NC2c1ccc(Cl)cc1 (stereo unspecified)	32 µg/mL (≈ 82.2 µM)
CO/N=C1\C2CCCC1(C)C(c1cccc(OC)c1)NC2c1cccc(OC)c1 (stereo unspecified)	128 µg/mL (≈ 324 µM)
Cc1ccccc1C1NC(c2ccccc2C)C2(C)CCCC1/C2=N\O (stereo unspecified)	> 128 µg/mL
CON=C1C2CC(C)CC1C(c1ccc(Cl)cc1)NC2c1ccc(Cl)cc1 (stereo unspecified)	16 µg/mL (≈ 39.7 µM)
CC12CCCC(/C1=N\O)C(c1ccccc1F)NC2c1ccccc1F (stereo unspecified)	64 µg/mL (≈ 180 µM)
CC12CCCC(/C1=N\O)C(c1ccc(Br)cc1)NC2c1ccc(Br)cc1 (stereo unspecified)	128 µg/mL (≈ 268 µM)
COc1cccc(C2NC(c3cccc(OC)c3)C3(C)CCCC2/C3=N\O)c1 (stereo unspecified)	128 µg/mL (≈ 336 µM)
CC12CCCC(/C1=N\O)C(c1cccc(Cl)c1)NC2c1cccc(Cl)c1 (stereo unspecified)	128 µg/mL (≈ 329 µM)

Reference: ChEMBL document CHEMBL1154956, “Stereospecific synthesis of oximes and oxime ethers of 3-azabicycles: A SAR study towards antimicrobial agents” (2010)
